Results reported in ChEMBL document CHEMBL4414566, “Cytotoxicity and Anti-inflammatory Properties of Apigenin-Derived Isolaxifolin” (J Nat Prod, 2019).

Tests used:
Assay type in all cases: functional
[1] = test system: MDA-MB-231; experiment: Induction of mitochondrial membrane potential loss in human MDA-MB-231 cells assessed as cell population with intact mitochondrial membrane potential by measuring red fluorescence at 17.3 uM incubated for 48 hrs by JC1 staining based flow cytometric analysis (reference value: 92.04%)
Method in brief: (§1)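 MDA-MB-231 cells in DMEM/10% FBS exposed 48 h to 0, 8.6, 12.4 or 17.3 μM. Harvested cells stained with JC-1 for 15 min in the dark, then analysed by flow cytometry. Excitation 488 nm; green emission read at 525 nm, red at 590 nm. Output given as percent green-to-red fluorescence intensity ratio. Triplicate, mean ± SD.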

[2] = test system: MDA-MB-231; experiment: Induction of mitochondrial membrane potential loss in human MDA-MB-231 cells assessed as cell population with intact mitochondrial membrane potential by measuring red fluorescence at 8.6 uM incubated for 48 hrs by JC1 staining based flow cytometric analysis (reference value: 92.04%); method in brief: as §1
[3] = test system: MDA-MB-231; experiment: Induction of mitochondrial membrane potential loss in human MDA-MB-231 cells cell population with mitochondrial membrane potential collapse by measuring green fluorescence at 17.3 uM incubated for 48 hrs by JC1 staining based flow cytometric analysis (reference value: 7.96%); method in brief: as §1
[4] = test system: HepG2; experiment: Antiproliferative activity against human HepG2 cells assessed as cell viability at 24.7 uM incubated for 48 hrs by methylene blue assay relative to control; conditions: HepG2, 48 h, read-out: Activity
Method in brief: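 MDA-MB-231, MCF-7, HepG2 and LNCaP cells were grown in DMEM; HCT-116 and LO-2 in RPMI-1640; all with 10% FBS at 37 °C, 5% CO2. Cells seeded at 1.5 × 10^5 cells/mL and incubated overnight (~12 h), then exposed to 6.2–30.9 μM or 23.1–185.0 μM (final DMSO <0.1%) for 48 h. Read by methylene blue staining; viability = Abs treated/Abs untreated × 100%, triplicate.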

`CC(C)=CCc1c2c(c(O)c3c(=O)cc(-c4ccc(O)cc4)oc13)C=CC(C)(C)O2` [LAXIFOLIN] was tested, and the Activity [1] was 73.25%, the Activity [2] was 83.51% and the Activity [3] was 26.75%. For the same compound, the viability at 24.7 µM [4] was 20%.
